In ChEMBL document CHEMBL2424539, “Identification, synthesis and evaluation of substituted benzofurazans as inhibitors of CREB-mediated gene transcription” (Bioorg Med Chem Lett, 2013):

Assays:
[1] = Inhibition of CREB (unknown origin)-mediated gene transcription in HEK293T cells preincubated for 30 mins followed by forskolin addition measured after 5 hrs by luciferase reporter gene assay; assay type: cell-based; details: Homo sapiens, HEK-293T
Summary of the method: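 HEK 293T cells transfected with CRE-RLuc (RLuc driven by three tandem CRE copies), treated with graded compound concentrations for 30 min, then stimulated with forskolin (10 μM) for another 5 h. Cells lysed and RLuc activity read, normalized to protein (RLU/μg protein). Stocks in DMSO (one in DMF). IC50 in μM, mean ± SD of at least two independent experiments run in triplicate; top concentration 50 or 100 μM.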

[2] = (§1) Inhibition of CREB-KID/CBP-KIX domain interaction (unknown origin) after 20 hrs by luciferase reporter gene assay; design: species or system Homo sapiens
Summary of the method: (§2)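 Split Renilla luciferase complementation assay: RLucC-KIX and KID-RLucN fusions mixed with graded compound concentrations at 4 °C for 20 h, then residual RLuc activity measured. Stocks in DMSO (one in DMF). IC50 in μM, mean ± SD of at least two independent experiments run in duplicate; top concentration 50 or 100 μM.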

Homo sapiens = species: Homo sapiens; assay: as §1; summary of the method: as §2
HEK-293T [3] = assay: Selectivity ratio of IC50 for Herpesvirus VP16-CREB (unknown origin)-mediated gene transcription in HEK293T cells to IC50 for CREB (unknown origin)-mediated gene transcription in HEK293T cells; assay type: cell-based
[4] = Inhibition of Herpesvirus VP16-CREB (unknown origin)-mediated gene transcription in HEK293T cells by luciferase reporter gene assay; assay type: cell-based; details: HEK-293T
Summary of the method: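 HEK 293T cells cotransfected with VP16-CREB plus CRE-RLuc, treated with graded compound concentrations without forskolin stimulation, then lysed and RLuc activity read and normalized to protein (RLU/μg protein). IC50 in μM, mean ± SD of at least two independent experiments run in triplicate; top concentration 50 or 100 μM.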

HEK-293T [5] = assay: Selectivity ratio of IC50 for CREB (unknown origin)-mediated gene transcription in HEK293T cells to IC50 for CREB-KID/CBP-KIX domain interaction (unknown origin); assay type: cell-based; details: Homo sapiens

| SMILES | IC50 [1] [µM] | IC50 [2] [µM] | inhibition (Homo sapiens) | IC50 [4] [µM] | Ratio IC50 (HEK-293T [3]) | Ratio IC50 (HEK-293T [5]) |
| --- | --- | --- | --- | --- | --- | --- |
| O=C(Nc1ccc(Cl)cc1)c1ccc([N+](=O)[O-])c2nonc12 | > 50 | 0.17 |  |  |  |  |
| O=[N+]([O-])c1ccc(Sc2cccc[n+]2[O-])c2nonc12 | 2.09 | 0.36 | Dose-dependent effect | 6.14 | 3 |  |
| O=[N+]([O-])c1ccc(CNc2ccc(Cl)cc2)c2nonc12 | > 50 | 13.1 |  |  |  |  |
| O=[N+]([O-])c1cc(NCc2cccc3nonc23)ccc1Cl | > 50 | > 50 |  |  |  |  |
| Nc1ccc(Nc2ccc(Cl)cc2)c2nonc12 | 50 | 50 |  | > 50 |  |  |

Second part, led by results:

| IC50 [1] [µM] | IC50 [2] [µM] | inhibition (Homo sapiens) | IC50 [4] [µM] | SMILES | Ratio IC50 (HEK-293T [3]) | Ratio IC50 (HEK-293T [5]) |
| --- | --- | --- | --- | --- | --- | --- |
| 13.7 | 7.14 |  | > 100 | O=[N+]([O-])c1ccc(Nc2ccc(Cl)cc2)c2nonc12 |  | 2 |
| 9.42 | 0.41 |  | 13.2 | O=[N+]([O-])c1ccc(Sc2ccccn2)c2nonc12 |  |  |
